From PubChem BioAssay
Only some compounds are listed: those with a hit (about 1.4% of all), similar ones and a draw of the others.
GSTO1 counter – counter-screen for RBBP9 inhibitors: inhibitors of human GSTO1 | recombinant GSTO1, activity-based probe fluorescence polarization | inhibition, % at 5.96 µM | 300,000 compounds, 1.1% hits;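 active = inhibition above the campaign mean inhibition plus 3 SD, cut at about 35% in these data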;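 note: 0% = GSTO1-1 with DMSO and 100% = wells lacking GSTO1-1 enzyme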
SUMO HTRF inh – SUMOylation inhibition. 290,000 compounds, 0.36% hits. HTRF SUMOylation assay, SAE1/SAE2 + UBC9, in vitro. inhibition, % at 35 µM; in the data active = inhibition above about 50%, passing the limit was not always enough
Apaf1 inhib – inhibitors of human Apaf-1 apoptosome; O14727; reconstituted apoptosome caspase-3 activity, DEVD-Rh110 fluorescence; inhibition, % at 20 µM; 330,000 compounds, 0.71% hits; active = inhibition of at least 40% at 20 µM;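 note: plate controls were DMSO wells for no effect and DEVD-CHO caspase inhibitor wells for full effect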
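Assay system – apoptosome proteins · Medium – Hepes buffer, pH 7.5 · Also added – cytochrome c with DEVD-Rh110 · Timing – 30 min compound preincubation, 50 min activation, room temperature · Detection – Rh110 fluorescence, excitation 480 nm, emission 540 nm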
HKDC1 inh – HKDC1 (human) hexokinase inhibition; Q2TB90; recombinant HKDC1, G6PDH/diaphorase resazurin coupled fluorescence; inhibition, % at 20 µM; 340,000 compounds, 0.16% hits; AID 493160;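 active = inhibition above about 35% when tested at 20 µM, limit read from the data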;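 note: plate controls were DMSO wells with enzyme for no effect and DMSO wells lacking enzyme for full effect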
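Test system: Recombinant HKDC1 (HK5) hexokinase enzyme, produced in-house | Input: HKDC1 at 5 µg/mL | Buffer or medium: Tris pH 8.0 buffer with MgCl2, Tween-20, BSA, BME | Schedule: 90 min reaction incubation at room temperature, dark | Technique: Resazurin-to-resorufin fluorescence via G6PDH and diaphorase coupling, 525/613 nm | Controls: DMSO wells with and without enzyme mix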
DTT redox prof – compounds producing H2O2 with reducing agent – biochemical, NIH compound library profiling, artefact control for MLSCN library redox annotation, primary screen; DTT-dependent redox cycling H2O2, phenol red/HRP absorbance; 100% = 100 µM peroxide control, 0% = buffer; activation, % at 10 µM; 200,000 compounds, 0.03% hits; AID 878;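 active = activation of at least 50% relative to the plate's high and low controls in the primary single-dose screen; inactive = activation below 50%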;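 note: compound incubated with DTT at 0.8 mM final as the reducing agent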
An asterisk follows results filed as active; . = not tested or not shown.

SMILES | GSTO1 counter | SUMO HTRF inh | Apaf1 inhib | HKDC1 inh | DTT redox prof
CC(Sc1nncs1)C(=O)Nc1ccc(S(=O)(=O)Nc2ncccn2)cc1 (configuration not stated) | . | . | -14.4 | -5.6 | .
O=C(CCl)Nc1ccc(Oc2cnc3ccccc3n2)cc1 | 86.5* | -4.3 | -1.2 | 1.5 | -8.3
Cc1sc2ncnc(N3CCC(C(=O)N(C)CC(=O)Nc4ccccc4Br)CC3)c2c1C | -3.2 | 3.6 | 26.3 | 1.2 | .
O=C(NCc1ccccn1)c1ccc(Cl)c(NC2=NC3CS(=O)(=O)CC3S2)c1 (configuration not stated) | 5.1 | 9.6 | -1.4 | 0.9 | .
COc1cc2c(C#N)c(N3CCCCC3)nc(N)c2c(N)n1 | -1.7 | 90.7 | 97.3* | 16.3 | 0.8
O=C(N/N=C/c1ccc(-c2ccc(Cl)c(C(=O)O)c2)o1)c1cc2c(ccc3ccccc32)o1 | -96.7 | 51.0* | -9.7 | 12.6 | .
CCCCN1C(=O)Cc2c1nc(N)c1c(N)nc(N(CCC)CCC)c(C#N)c21 | 73.0* | 93.7* | . | 8.5 | -0.5
CCOC(=O)C(C)(C)N(Cc1ccc(Cl)cc1)S(=O)(=O)c1ccc(Cl)c([N+](=O)[O-])c1 | 65.3* | -11.7 | 8.7 | . | 1.0
Cc1ccc2nc(-c3ccc(N)cc3)sc2c1 | 4.9 | 26.0 | 1.3 | 2.6 | .
Cc1cc(=O)n(C2CCS(=O)(=O)C2)[nH]1 (configuration not stated) | 74.3* | 90.1* | 28.0 | -5.4 | 0.0
CCN(CC(=O)Nc1ccccc1OC)C(=O)CN1C(=O)NC(C)(c2ccccc2)C1=O (configuration not stated) | . | . | 49.5* | -4.1 | .
O=C(O)c1ccccc1C(=O)NCc1c(Cl)cccc1Sc1ccc(Cl)cc1 | 4.4 | 1.9 | 4.7 | 1.3 | .
O=C(Nc1ccc2nc(-c3ccco3)c(-c3ccco3)nc2c1)N1CCCCCC1 | 59.5* | 58.3* | 57.3* | 45.2* | -2.2
Oc1c(Br)cc(Br)cc1/C=N/c1nccs1 | . | . | 8.2 | 15.8 | .
Cc1nn(-c2cc(N3CCCCC3)ccc2N)c(=O)c2ccccc12 | 7.7 | -30.9 | -19.2 | -2.8 | 4.0
CC(=O)[C@@H]1[C@@H]2C(=O)N(C3CCCCC3)C(=O)[C@@H]2C2c3ccccc3C=CN21 (some centres not stated) | 21.9 | 13.0 | 84.1* | . | 2.2
CC(=O)c1ccc2c(c1)C1C=CCC1C(c1ccc(S(=O)(=O)N3CCOCC3)cc1)N2 (configuration not stated) | 14.2 | 40.0 | . | 10.0 | 0.1
CC(=O)N1C(=O)C2(C(C#N)=C(N)Oc3c2c(C)nn3-c2ccccc2)c2ccccc21 (configuration not stated) | 29.8 | -6.2 | 7.2 | 7.3 | 0.1
CC1CCCCC1NC(=O)NC(=O)COC(=O)c1nccnc1N (configuration not stated) | . | . | -5.8 | -7.0 | .
O=C1C(=O)N(CCS(=O)(=O)c2ccccc2)c2ccc(F)cc21 | 35.9* | 5.8 | 11.0 | 17.9 | .
COc1ccc(NS(=O)(=O)c2ccc3c(c2)[C@H]2C=CC[C@H]2[C@@H](c2ccc(C(=O)O)cc2)N3)cc1 | 15.2 | 54.2* | 7.9 | 22.6 | .
COC(=O)C1=C(C)N(Cc2ccccc2)C(=O)N[C@H]1c1cccc(C(F)(F)F)c1 | 4.7 | -4.2 | 25.3 | 0.9 | .
CCOc1cc2c(C#N)c(N3CCNCC3)nc(N)c2c(N)n1 | 6.5 | 87.1* | 21.0 | 19.7 | -1.4
Cc1cccc(CN2C(=O)/C(=C\c3ccc(C(=O)NCCCN4CCN(C)CC4)cc3)Oc3ccccc32)c1 | -14.4 | 22.9 | 52.5* | . | .
C#CCOCCOCCOCCNc1nc(N2CCN(C(=O)CCCCCCCCCCNC(=O)Cn3cc(CCCCCN)nn3)CC2)nc(N2CCN(C(=O)CCCCCCCCCCNC(=O)[C@@H](CCSC)n3cc(CCO)nn3)CC2)n1 | -6.8 | . | 72.2* | -12.0 | .
SMILES | GSTO1 counter | SUMO HTRF inh | Apaf1 inhib | HKDC1 inh | DTT redox prof
O=Cc1ccc(OC(=O)CCCCC(=O)Oc2ccc(C=O)cc2)cc1 | -2.1 | -2.4 | 3.7 | 5.0 | .
COc1cc(C2Nc3cccc4cccc(c34)N2)ccc1OC(C)=O | 53.5* | 63.7* | 19.6 | 22.3 | 1.1
CC(C)C(NC(=O)/C(=C/c1ccco1)NC(=O)c1ccc(Br)o1)C(=O)O (configuration not stated) | 0.9 | 11.9 | -1.1 | -2.7 | .
Oc1c(Br)cc(Br)cc1/C=N/n1c(-c2ccccc2)n[nH]c1=S | 6.9 | 3.0 | -2.1 | 8.8 | .
O=C(NC1CCN(S(=O)(=O)c2ccc(F)cc2)CC1)c1cccnc1 | 0.8 | -1.3 | 4.3 | -0.6 | .
Cc1c(Cl)cccc1NS(=O)(=O)c1ccc2c(c1)C1C=CCC1C(c1ccc(C(=O)O)cc1)N2 (configuration not stated) | 24.1 | 96.6* | 21.4 | 9.5 | 0.0
COc1ccc(C2/C=C\CN(C(=O)Nc3ccc(C(F)(F)F)cc3)CC(=O)N2Cc2ccc(F)cc2)cc1 (configuration not stated) | -2.2 | -23.8 | 23.4 | 2.5 | .
